Source: ChEMBL document CHEMBL1221274, “Discovery and expanded SAR of 4,4-disubstituted quinazolin-2-ones as potent T-type calcium channel antagonists” (Bioorg Med Chem Lett, 2010)
One block for each molecule: values may come before it. The source made the active and inactive calls. No cut-off for these calls is given here.

What was measured:
[1] = target: Voltage-dependent T-type calcium channel subunit alpha-1I (Homo sapiens) (UniProt Q9P0X4); assay: Antagonist activity at Cav3.3 alpha1i by depolarized FLIPR assay; format: functional
Sequence of Voltage-dependent T-type calcium channel subunit alpha-1I (Homo sapiens) (Q9P0X4 whole entry): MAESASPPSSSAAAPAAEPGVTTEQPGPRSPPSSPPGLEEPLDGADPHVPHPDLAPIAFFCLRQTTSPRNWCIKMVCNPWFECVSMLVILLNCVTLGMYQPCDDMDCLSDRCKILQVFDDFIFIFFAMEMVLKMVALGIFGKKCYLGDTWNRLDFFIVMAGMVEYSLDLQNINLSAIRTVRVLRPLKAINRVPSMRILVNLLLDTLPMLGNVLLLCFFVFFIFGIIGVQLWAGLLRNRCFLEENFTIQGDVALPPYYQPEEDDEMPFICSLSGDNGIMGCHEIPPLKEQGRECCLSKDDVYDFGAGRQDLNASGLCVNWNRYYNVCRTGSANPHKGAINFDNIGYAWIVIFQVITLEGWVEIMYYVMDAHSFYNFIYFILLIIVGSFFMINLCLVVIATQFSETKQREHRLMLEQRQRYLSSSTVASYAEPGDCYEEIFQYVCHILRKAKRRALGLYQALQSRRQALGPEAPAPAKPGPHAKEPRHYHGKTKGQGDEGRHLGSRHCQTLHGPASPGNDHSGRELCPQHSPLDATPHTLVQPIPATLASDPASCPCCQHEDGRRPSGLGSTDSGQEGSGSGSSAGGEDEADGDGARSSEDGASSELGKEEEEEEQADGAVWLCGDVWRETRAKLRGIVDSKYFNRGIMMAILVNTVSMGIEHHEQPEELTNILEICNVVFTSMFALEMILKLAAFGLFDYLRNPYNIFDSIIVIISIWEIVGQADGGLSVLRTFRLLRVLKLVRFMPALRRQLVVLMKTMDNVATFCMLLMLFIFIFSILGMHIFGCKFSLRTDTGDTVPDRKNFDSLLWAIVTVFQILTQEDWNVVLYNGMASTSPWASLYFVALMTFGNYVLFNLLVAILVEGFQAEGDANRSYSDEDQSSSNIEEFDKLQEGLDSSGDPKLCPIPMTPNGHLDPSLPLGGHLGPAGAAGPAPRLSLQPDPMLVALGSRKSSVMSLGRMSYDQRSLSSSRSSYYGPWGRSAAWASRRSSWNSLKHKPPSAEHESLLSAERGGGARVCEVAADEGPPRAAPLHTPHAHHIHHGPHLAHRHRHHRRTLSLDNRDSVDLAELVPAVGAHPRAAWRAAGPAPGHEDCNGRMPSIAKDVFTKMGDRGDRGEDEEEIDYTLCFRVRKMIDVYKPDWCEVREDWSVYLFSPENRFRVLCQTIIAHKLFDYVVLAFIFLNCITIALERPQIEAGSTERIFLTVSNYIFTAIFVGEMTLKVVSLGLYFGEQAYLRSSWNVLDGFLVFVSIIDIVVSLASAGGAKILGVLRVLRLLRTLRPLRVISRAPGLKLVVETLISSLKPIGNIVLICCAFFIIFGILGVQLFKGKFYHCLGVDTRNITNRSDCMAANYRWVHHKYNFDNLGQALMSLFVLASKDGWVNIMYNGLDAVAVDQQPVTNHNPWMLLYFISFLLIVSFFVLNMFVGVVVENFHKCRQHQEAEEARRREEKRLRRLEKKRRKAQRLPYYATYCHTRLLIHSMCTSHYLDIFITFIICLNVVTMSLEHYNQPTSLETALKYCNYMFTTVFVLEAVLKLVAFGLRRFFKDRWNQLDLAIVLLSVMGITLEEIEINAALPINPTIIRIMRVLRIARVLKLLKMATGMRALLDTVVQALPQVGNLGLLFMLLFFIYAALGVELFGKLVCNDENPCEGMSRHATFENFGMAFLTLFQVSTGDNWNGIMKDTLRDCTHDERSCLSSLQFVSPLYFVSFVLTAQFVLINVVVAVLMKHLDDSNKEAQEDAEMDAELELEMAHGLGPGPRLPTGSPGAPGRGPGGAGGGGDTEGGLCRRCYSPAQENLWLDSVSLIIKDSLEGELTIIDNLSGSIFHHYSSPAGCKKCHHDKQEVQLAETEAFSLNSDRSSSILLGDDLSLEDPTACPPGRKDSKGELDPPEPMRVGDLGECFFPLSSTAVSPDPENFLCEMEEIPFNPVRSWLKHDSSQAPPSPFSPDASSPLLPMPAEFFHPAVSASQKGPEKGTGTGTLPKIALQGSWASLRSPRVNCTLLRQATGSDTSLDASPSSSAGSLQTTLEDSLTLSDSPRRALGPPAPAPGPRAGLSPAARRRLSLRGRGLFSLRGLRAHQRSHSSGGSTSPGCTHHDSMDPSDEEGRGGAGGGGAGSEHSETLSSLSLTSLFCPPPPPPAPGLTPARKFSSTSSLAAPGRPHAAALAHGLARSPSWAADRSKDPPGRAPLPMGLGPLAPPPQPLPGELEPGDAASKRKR

[2] = target: T1, PXR (nuclear receptor subfamily 1 group I member 2) (Homo sapiens, UniProt O75469); assay: PXR activation relative to rifampicin at 10 uM; settings: activation
T1 sequence (O75469 whole entry): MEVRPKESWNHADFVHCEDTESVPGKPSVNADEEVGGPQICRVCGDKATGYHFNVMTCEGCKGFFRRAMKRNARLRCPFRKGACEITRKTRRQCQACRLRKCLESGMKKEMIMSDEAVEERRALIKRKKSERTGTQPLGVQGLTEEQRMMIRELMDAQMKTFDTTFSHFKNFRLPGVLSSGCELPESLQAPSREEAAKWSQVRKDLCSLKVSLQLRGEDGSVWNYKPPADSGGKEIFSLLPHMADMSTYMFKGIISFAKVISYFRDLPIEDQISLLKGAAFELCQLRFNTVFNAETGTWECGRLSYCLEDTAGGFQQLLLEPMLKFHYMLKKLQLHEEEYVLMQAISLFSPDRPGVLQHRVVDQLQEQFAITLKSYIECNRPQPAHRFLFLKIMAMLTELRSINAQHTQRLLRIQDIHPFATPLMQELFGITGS

[3] = system: Rattus norvegicus; assay: Effect on sleep-awake pattern in rat assessed as decrease in REM sleep at 10 mg/kg, po for 16 hrs; format: functional, organism-based; parameters: dose 10 mg/kg
Outline: (§1)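 Crossover rat study over seven days, n = 7 male rats. ECoG and EMG recorded for 16 h and scored as active wake, light sleep, delta sleep or REM, as minutes per 30 min bin (±SEM). Each time point compared by linear mixed-effects ANOVA.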

[4] = Plasma clearance in dog; format: ADME, organism-based, Canis lupus familiaris
[5] = Plasma clearance in rat; format: ADME, organism-based
[6] = Half life in dog; format: ADME, organism-based, Canis lupus familiaris; settings: in vivo
[7] = species on record: Homo sapiens; assay: Plasma protein binding in human; settings: read-out: PPB (converted)
[8] = system: Rattus norvegicus; assay: Antiepileptic activity in […] rat assessed as inhibition of total seizures at 10 mg/kg, po after 4 hrs; format: functional
Outline: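 Seizure suppression measured by EEG in WAG/Rij rats (absence epilepsy model) after oral dosing; total seizure time scored 4 h post dose and expressed as percent inhibition.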

[9] = system: Rattus norvegicus; assay: Effect on sleep-awake pattern in rat assessed as increase in delta sleep at 10 mg/kg, po for 16 hrs; format: functional, organism-based; parameters: dose 10 mg/kg; outline: as §1
[10] = system: Rattus norvegicus; assay: Effect on sleep-awake pattern in rat assessed as decrease in active awake at 10 mg/kg, po for 16 hrs; format: functional, organism-based; parameters: dose 10 mg/kg; outline: as §1
[11] = Volume of distribution at steady state in rat; format: ADME, organism-based; settings: in vivo, read-out: Vdss
[12] = Volume of distribution at steady state in monkey; format: ADME, organism-based, Macaca mulatta; settings: rhesus monkey, in vivo; read-out: Vdss
[13] = Oral bioavailability in rat; format: ADME, organism-based; settings: in vivo
[14] = Half life in rat; format: ADME, organism-based; settings: in vivo
[15] = Plasma protein binding in rat; format: ADME, cell-free; settings: read-out: PPB (converted)
[16] = Plasma clearance in monkey; format: ADME, organism-based, Macaca mulatta; settings: rhesus monkey
[17] = species on record: Homo sapiens; assay: Effect on human Pgp-mediated drug transport assessed as efflux ratio of permeability from basolateral to apical over apical to basolateral side
[18] = target: Cytochrome P450 3A4 (Homo sapiens, UniProt P08684); assay: Inhibition of CYP3A4; format: ADME; settings: TDE = time-dependent effect
Sequence of Cytochrome P450 3A4 (P08684 whole entry): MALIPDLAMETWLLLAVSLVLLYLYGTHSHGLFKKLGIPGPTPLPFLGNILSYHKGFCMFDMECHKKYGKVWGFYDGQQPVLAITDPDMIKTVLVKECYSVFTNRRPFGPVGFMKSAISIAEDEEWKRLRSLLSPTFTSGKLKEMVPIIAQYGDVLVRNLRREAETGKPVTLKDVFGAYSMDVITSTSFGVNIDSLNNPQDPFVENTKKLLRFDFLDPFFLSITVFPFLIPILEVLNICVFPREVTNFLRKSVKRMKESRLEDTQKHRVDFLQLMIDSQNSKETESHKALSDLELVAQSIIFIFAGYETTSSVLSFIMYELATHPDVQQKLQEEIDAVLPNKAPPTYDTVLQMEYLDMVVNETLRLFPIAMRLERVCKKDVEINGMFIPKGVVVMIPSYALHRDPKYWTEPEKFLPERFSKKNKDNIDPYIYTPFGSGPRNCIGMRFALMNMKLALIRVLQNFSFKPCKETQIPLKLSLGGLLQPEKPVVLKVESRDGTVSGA

[19] = Oral bioavailability in monkey; format: ADME, organism-based, Macaca mulatta; settings: rhesus monkey, in vivo
[20] = Volume of distribution at steady state in dog; format: ADME, organism-based, Canis lupus familiaris; settings: in vivo, read-out: Vdss
[21] = Half life in monkey; format: ADME, organism-based, Macaca mulatta; settings: rhesus monkey, in vivo
[22] = Metabolic stability in human liver microsome assessed as compound remaining after 60 mins; format: ADME; settings: liver microsomes, read-out: Stability
Outline: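 Human liver microsomes (0.2 mg protein/mL) incubated with test compound at 1 µM plus NADPH cofactor at 37 °C for 30 or 60 min; percent parent compound remaining measured.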

[23] = species on record: Rattus norvegicus; assay: Effect on rat Pgp-mediated drug transport assessed as efflux ratio of permeability from basolateral to apical over apical to basolateral side
[24] = target: T2, Nuclear receptor subfamily 1 group I member 2 (Homo sapiens, UniProt O75469); assay: PXR activation relative to rifampicin at 10 uM; settings: 10 µM
T2 sequence (O75469 whole entry): T1 sequence (O75469 whole entry)

[25] = target: Voltage-dependent T-type calcium channel subunit alpha-1I (Homo sapiens) (UniProt Q9P0X4); assay: Antagonist activity at Cav3.3 alpha1i by hyperpolarized FLIPR assay; format: functional

Structure (SMILES): CC(C)(C)C1(c2ccccc2)c2cc(F)ccc2NC(=O)N1CC(F)(F)F (centres undefined)
Activity [1]: 757 nM | activation at 10 µM [2]: 44%

Structure (SMILES): O=C1Nc2ccc(F)c(F)c2C(CC(F)F)(c2ccc(F)cc2)N1CC(F)(F)F (centres undefined)
Activity [3]: Active | clearance [4]: 0.63 L/h/kg | clearance [5]: 3.3 L/h/kg | half-life [6]: 5.9 h | fraction unbound [7]: 0.015 | inhibition in vivo at 10 mg/kg [8]: 70% | Activity [9]: Active | Activity [10]: Active | Vd [11]: 6.7 L/kg | Vd [12]: 9.8 L/kg | bioavailability [13]: 15% | half-life [14]: 1.6 h | fraction unbound [15]: 0.021 | clearance [16]: 1.38 L/h/kg | Ratio [17]: 1.2 | Activity [1]: 14 nM | inhibition (INH) [18]: tde | bioavailability [19]: 15% | Vd [20]: 3.6 L/kg | activation at 10 µM [2]: 35% | half-life [21]: 5.8 h | remaining at 1 h [22]: 68% | Ratio [23]: 1.5

Structure (SMILES): CCCC1(c2cccc(Oc3ccccn3)c2)c2cc(Cl)ccc2NC(=O)N1CC(F)(F)F (centres undefined)
Activity [1]: 73 nM

Structure (SMILES): CCC1(c2ccccc2)c2cc(Cl)ccc2NC(=O)N1CC(F)(F)F (single isomer, unassigned; 21B)
Activity [1]: 3880 nM

Structure (SMILES): CCC1(c2ccccc2)c2c(ccc(F)c2F)NC(=O)N1CC(F)(F)F (single isomer, unassigned) [listing 1 of 2 here]
activation at 10 µM [2]: 48%

Structure (SMILES): CCC1(c2ccc(F)cc2)c2cc(F)ccc2NC(=O)N1CC(F)(F)F (centres undefined)
Activity [1]: 25 nM | activation at 10 µM [2]: 58%

Structure (SMILES): CCC1(c2ccccc2)c2cc(F)ccc2NC(=O)N1CC(F)(F)F (single isomer, unassigned; 35B) [listing 1 of 2 here]
Activity [1]: 3740 nM

Structure (SMILES): CCC1(c2ccc(F)cc2)c2c(ccc(F)c2F)N(Cc2c(C)noc2C)C(=O)N1CC(F)(F)F (centres undefined)
Activity [1]: 1830 nM

Structure (SMILES): CCCC1(c2ccc(F)cc2)c2cc(Cl)ccc2NC(=O)N1CC(F)(F)F (single isomer, unassigned; 24B)
Activity [1]: 1320 nM

Structure (SMILES): CCC1(c2ccccc2)c2c(F)ccc(F)c2NC(=O)N1CC(F)(F)F (centres undefined)
Activity [1]: 657 nM | activation at 10 µM [2]: 91%

Structure (SMILES): CCC1(c2ccccc2)c2c(ccc(Cl)c2F)NC(=O)N1CC(F)(F)F (centres undefined)
Activity [1]: 132 nM | activation at 10 µM [2]: 61%

Structure (SMILES): O=C1Nc2ccc(F)c(F)c2C(CCO)(c2ccc(F)cc2)N1CC(F)(F)F (centres undefined)
Activity [1]: 3090 nM

Structure (SMILES): CCC1(c2ccccc2)c2c(F)cccc2NC(=O)N1CC(F)(F)F (centres undefined)
Activity [1]: 111 nM | activation at 10 µM [2]: 83%

Structure (SMILES): CCCC1(c2cccc(N3CCOCC3)c2)c2cc(Cl)ccc2NC(=O)N1CC(F)(F)F (centres undefined)
Activity [1]: 161 nM

Structure (SMILES): CCC1(c2ccccc2)c2cc(F)ccc2NC(=O)N1CC(F)(F)F (single isomer, unassigned; 35A) [listing 1 of 2 here]
Activation [24]: 63%

Structure (SMILES): CCC1(c2ccccc2)c2cc(Cl)ccc2NC(=O)N1C (centres undefined)
Activity [25]: 2170 nM | Activity [1]: 847 nM

Structure (SMILES): CCCC1(c2ccc(F)cc2)c2c(ccc(F)c2F)NC(=O)N1CC(F)(F)F (centres undefined)
Activity [1]: 6 nM | activation at 10 µM [2]: 73%

Structure (SMILES): O=C1Nc2ccc(F)c(F)c2C(CCF)(c2ccc(F)cc2)N1CC(F)(F)F (centres undefined)
Activity [1]: 17 nM | activation at 10 µM [2]: 53% | remaining at 1 h [22]: 66%

Structure (SMILES): N#Cc1ccc([C@@]2(C3CC3)c3cc(Cl)ccc3NC(=O)N2CC(F)(F)F)cc1
Activity [25]: 590 nM | Activity [1]: 14 nM

Structure (SMILES): CCC1(c2ccccc2)c2cc(F)ccc2NC(=O)N1CC(F)(F)F (single isomer, unassigned; 35B) [listing 2 of 2 here]
activation at 10 µM [2]: 74%

Structure (SMILES): CCC1(c2ccc(F)cc2)c2c(ccc(F)c2F)NC(=O)N1CC(F)(F)F (centres undefined)
Activity [1]: 16 nM | activation at 10 µM [2]: 52% | remaining at 1 h [22]: < 1%

Structure (SMILES): CCCC1(c2ccc(F)cc2)c2cc(Cl)ccc2NC(=O)N1CC(F)(F)F (single isomer, unassigned; 24A)
Activity [1]: 25 nM

Structure (SMILES): N#CC1(c2ccc(F)cc2)c2c(ccc(F)c2F)NC(=O)N1CC(F)(F)F (centres undefined)
Activity [1]: 290 nM

Structure (SMILES): CCC1(c2ccccc2)c2c(ccc(F)c2F)NC(=O)N1CC(F)(F)F (single isomer, unassigned) [listing 2 of 2 here]
Activity [1]: 20 nM

Structure (SMILES): CCCC1(c2ccc(OC)cc2)c2cc(Cl)ccc2NC(=O)N1CC(F)(F)F (centres undefined)
Activity [1]: 879 nM

Structure (SMILES): CCC1(c2ccccc2)c2c(ccc(F)c2F)NC(=O)N1CC(F)(F)F (stereo in doubt; 36B)
Activity [1]: 2040 nM

Structure (SMILES): CCCC1(c2cccc(-c3nccs3)c2)c2cc(Cl)ccc2NC(=O)N1CC(F)(F)F (centres undefined)
Activity [1]: 62 nM

Structure (SMILES): CCC1(c2ccccc2)c2cc(F)ccc2NC(=O)N1CC(F)(F)F (single isomer, unassigned; 35A) [listing 2 of 2 here]
Activity [1]: 50 nM

The remaining lines, values ahead:

Activity [1]: 905 nM
Structure (SMILES): O=C1Nc2ccc(Cl)cc2C(CCF)(c2ccc(F)cc2)N1CC(F)(F)F (single isomer, unassigned; 30B)

Activity [1]: 111 nM
Structure (SMILES): CCCCC1(C2CC2)c2cc(Cl)ccc2NC(=O)N1CC(F)(F)F (centres undefined)

Activity [1]: 87 nM
Structure (SMILES): C=CCC1(c2ccccc2)c2cc(Cl)ccc2NC(=O)N1CC(F)(F)F (centres undefined)

Activity [1]: 318 nM
Structure (SMILES): CCCC1(c2cccc(-c3ccnn3C)c2)c2cc(Cl)ccc2NC(=O)N1CC(F)(F)F (centres undefined)

Activity [1]: 71 nM
Structure (SMILES): CCC1(c2ccccc2)c2cc(Cl)ccc2NC(=O)N1CC(F)(F)F (single isomer, unassigned; 21A)

Activity [1]: 38 nM | activation at 10 µM [2]: 49%
Structure (SMILES): CCCC1(c2ccccc2)c2cc(F)ccc2NC(=O)N1CC(F)(F)F (centres undefined)

Activity [1]: 447 nM
Structure (SMILES): CCC(C)C1(C2CC2)c2cc(Cl)ccc2NC(=O)N1CC(F)(F)F (centres undefined)

Activity [1]: 42 nM
Structure (SMILES): O=C1Nc2ccc(Cl)cc2C(CCF)(c2ccc(F)cc2)N1CC(F)(F)F (single isomer, unassigned; 30A)

Activity [25]: 239 nM | Activity [1]: 61 nM
Structure (SMILES): CC[C@]1(c2ccc(F)cc2)c2cc(Cl)ccc2NC(=O)N1CC(F)(F)F

Activity [1]: 60 nM
Structure (SMILES): O=C1Nc2ccc(Cl)cc2C(CC(F)F)(c2ccc(F)cc2)N1CC(F)(F)F (single isomer, unassigned; 31A)

Activity [1]: 469 nM
Structure (SMILES): O=C1Nc2ccc(Cl)cc2C(CC(F)F)(c2ccc(F)cc2)N1CC(F)(F)F (single isomer, unassigned; 31B)

Activity [1]: 171 nM
Structure (SMILES): CCCC1(c2cccc(OC)c2)c2cc(Cl)ccc2NC(=O)N1CC(F)(F)F (centres undefined)

Activity [1]: 53 nM | activation at 10 µM [2]: 70%
Structure (SMILES): CCC1(c2ccc(F)cc2)c2c(ccc(F)c2F)N(CCOC)C(=O)N1CC(F)(F)F (centres undefined)

Activity [1]: 141 nM
Structure (SMILES): CCC1(c2ccc(F)c(F)c2)c2cc(Cl)ccc2NC(=O)N1CC(F)(F)F (centres undefined)
